Screens deposited in PubChem by The Scripps Research Institute Molecular Screening Center.
NPY1 pot ag – human NPY-Y1 potentiation or agonism, primary screen; P25929; NPY-Y1 expressing cells, potentiator/agonist activation; activation, % at 3.6 µM; 220,000 compounds, 0.37% hits; AID 1304; in the data active = activation above about 33%, passing the limit was not always enough;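 also: cells stimulated with NPY at EC10 then isoproterenol at EC100; 0% = low agonist plus stimulus and 100% = saturating agonist plus stimulus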
Target sequence (P25929 whole entry, looked up): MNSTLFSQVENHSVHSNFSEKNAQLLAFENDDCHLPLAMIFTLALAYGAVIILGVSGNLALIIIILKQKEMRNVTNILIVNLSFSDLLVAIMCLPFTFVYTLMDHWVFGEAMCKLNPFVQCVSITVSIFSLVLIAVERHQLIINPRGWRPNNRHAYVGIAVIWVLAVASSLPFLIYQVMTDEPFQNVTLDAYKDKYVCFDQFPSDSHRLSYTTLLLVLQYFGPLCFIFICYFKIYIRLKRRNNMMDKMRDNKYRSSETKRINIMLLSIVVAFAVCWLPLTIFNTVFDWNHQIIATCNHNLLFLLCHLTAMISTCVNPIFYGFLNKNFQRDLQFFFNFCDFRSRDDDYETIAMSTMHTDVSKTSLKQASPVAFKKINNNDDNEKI
NPY-Y1 antag – antagonists of human neuropeptide Y receptor Y1; HEK293-CNG Y1 cells, membrane potential fluorescence; NPY at EC95, then isoproterenol; inhibition, % at 3.6 µM; 200,000 compounds, 1% hits; AID 1040;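 active = inhibition above the campaign mean inhibition of all tested compounds plus 3 SD, cut at about 20% in these data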;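 also: 0% = DMSO wells given NPY plus isoproterenol and 100% = isoproterenol alone without NPY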
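Test system – HEK293 Y1/CNG channel cell line · Also added – NPY agonist 25 nM, then isoproterenol 1 µM plus Ro 20-1724 25 µM · Compound dosing – one concentration, 3.6 µM, in 0.4% DMSO · Schedule – compound incubation 1 h at room temperature, readout 45 min post-stimulation · Technique – fluorescence, membrane potential probe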
NPY2 pot ag – potentiates or activates human NPY-Y2 receptor | activation, % at 3.6 µM | AID 1359 | cells expressing NPY-Y2, potentiator/agonist read-out | 220,000 compounds, 0.45% hits; in the data active = activation above about 27%;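 also: cells stimulated with NPY near EC25 plus isoproterenol at EC100; 0% = vehicle plus submaximal agonist and 100% = vehicle plus saturating agonist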
NPY Y2 blocker – antagonists of human neuropeptide Y receptor Y2; 140,000 compounds, 0.99% hits; NPY-Y2 expressing cells, antagonist mode; inhibition, % at 2.7 µM; in the data active = inhibition above about 17%;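 also: 0% = vehicle with agonist challenge and 100% = reference antagonist with challenge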
NPY1 antag ctr – counter-screen for NPY-Y2 antagonists: human NPY-Y1 antagonism; 710 compounds, 19% hits; inhibition, % at 3.6 µM; AID 1256; shares compounds with NPY Y2 blocker; cell-based NPY-Y1 antagonism counterscreen; in the data active = inhibition above about 20%;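 also: cells challenged with NPY then isoproterenol with cAMP sensed through a CNG channel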
NPY2 antag conf – confirmation of human neuropeptide Y receptor Y2 antagonists; shares compounds with NPY Y2 blocker; HEK293 NPY-Y2 CNG channel, membrane potential fluorescence; inhibition, % at 2.8 µM; 710 compounds, 32% hits;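 active = mean inhibition of triplicate wells above the hit cutoff set in the primary screen, cut at about 17% in these data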;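 also: 0% = DMSO with NPY challenge and 100% = BIIE0246 high control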
Numbers without * were called inactive; / = no result given. Compounds with a hit are over-represented: about 1.8% of the library has one in this group of screens.

SMILES	NPY1 pot ag	NPY-Y1 antag	NPY2 pot ag	NPY Y2 blocker	NPY1 antag ctr	NPY2 antag conf
CCCC[C@@H]1C[C@H]1[C@@H](NC(=O)c1cccs1)c1ccc(Cl)cc1	-46.2	2.4	0.7	18.0*	12.6	16.7
O=C(Nc1cccc(S(=O)(=O)N2CCCCC2)c1)c1ccc2ccccc2n1	-9.4	8.5	-9.4	19.7*	10.5	12.7
N=c1c2c(-c3ccccc3)c(-c3ccccc3)n(Cc3ccccc3)c2ncn1CCO	-99.8	61.2*	-24.9	63.2*	/	/
Nc1nc(CN2CCCCCC2)nc(Nc2ccccc2)n1	-12.1	-0.7	-2.3	-2.7	/	/
Cc1cc(Oc2ccc(-c3ccccc3)cc2)n2ncnc2n1	-0.7	3.8	-4.7	20.0*	0.2	2.7
COc1ccc(C)cc1NC(=O)COC(=O)c1c(C)noc1C	-5.2	3.4	0.3	1.5	/	/
O=C1[C@@H]2C(c3ccccc3Cl)=NO[C@@H]2C(=O)N1Cc1ccccc1	-32.8	-0.4	2.3	1.1	/	/
C=C(C)Cn1cnc2cc(C)c(C)cc21	-2.5	4.4	-3.8	/	/	/
CC(Sc1nc(-c2ccc(F)cc2)cs1)C(=O)Nc1ccc(Cl)cn1 (centres undefined)	-18.1	-2.2	0.5	7.6	/	/
CCC(C)N(C(=O)Cn1nnc2ccccc21)C(C(=O)Nc1ccc(F)cc1)c1cccc(OC)c1 (centres undefined)	-36.6	16.1	-63.5	18.4*	10.6	11.3
NS(=O)(=O)c1ccc(CCNC(=O)/C=C/c2cccc([N+](=O)[O-])c2)cc1	10.1	-0.2	-5.8	/	/	/
CC1=C(C(=O)N(C)C)C(c2ccc(N3CCOCC3)cc2)NC(=O)N1 (centres undefined)	-2.4	-2.8	7.5	/	/	/
COc1ccc(-c2csc(N(CCCN3CCOCC3)C(=O)c3ccco3)n2)cc1	-39.9	16.5	-7.5	18.3*	11.9	13.2
CCCn1c(=N)c(C(=O)NCc2ccc3c(c2)OCO3)cc2c(=O)n3cccc(C)c3nc21	7.1	4.9	-17.0	2.3	/	/
Cc1cccc(OCc2nc(C#N)c(NCc3ccc4c(c3)OCO4)o2)c1	-31.7	12.1	-22.9	26.8*	14.7	13.0
Cc1ccc(N2C(=O)CSC2c2ccc3c(c2)OCO3)cc1 (centres undefined)	-0.8	0.5	1.3	18.0*	1.9	1.9
COc1ccc(NC(=O)COC(=O)c2c3c(nc4ccccc24)CCCC3)cc1	-29.8	13.3	-20.6	21.4*	8.7	5.9
Cc1ccc(NC(=S)NC2CCCCC2)cc1S(=O)(=O)N(C)C	13.7	-5.5	-7.1	/	/	/
Cc1ccc(OCc2nc(C#N)c(NCc3ccc4c(c3)OCO4)o2)cc1	-65.7	11.2	-21.2	22.2*	11.4	9.3
CN(C)CCOC(C1CCCCC1)C1CCCCC1	-34.5	18.0	-14.4	26.8*	12.2	15.9
c1ccc(N2CCN(c3nc(NCc4ccco4)c4ccccc4n3)CC2)cc1	-7.3	11.7	31.8*	19.4*	9.2	7.0
CCOC(=O)c1cccnc1NC(=O)c1ccccc1	5.5	7.9	-1.7	-0.1	/	/
CNC(=O)c1sc(-c2ccccc2)nc1C	11.9	-5.9	-2.4	-0.7	/	/
CN1C(=O)c2cccc(N(C)C)c2C1=O	-5.8	2.5	-2.8	0.4	/	/
CNC(=O)c1ccsc1NC(=O)c1ccc(S(=O)(=O)N2CCCc3ccccc32)cc1	-57.1	8.1	-0.8	17.4*	30.9*	38.7*
SMILES	NPY1 pot ag	NPY-Y1 antag	NPY2 pot ag	NPY Y2 blocker	NPY1 antag ctr	NPY2 antag conf
Cc1nc(-c2ccccc2)sc1C(=O)CSc1ccc(F)cc1	-28.1	19.3	-31.6	20.0*	21.1*	25.0*
CC(C)N(Cc1nc(-c2ccccc2)no1)C(=O)c1ccc2c(c1)OCO2	-36.7	7.2	-15.2	7.2	/	/
CN(Cc1nccn1C)C(=O)CC1C(=O)NCCN1CC(c1ccccc1)c1ccccc1 (centres undefined)	-3.0	3.9	7.8	/	/	/
CC(=O)Nc1ccc(S(=O)(=O)N2CCN(c3cc(C)nc4ccccc34)CC2)cc1	3.4	6.2	13.9	-1.4	/	/
CCN(C(=O)CC(C)C)c1nnc(Cn2nnc3ccccc32)s1	-4.6	-4.5	-4.2	/	/	/
CCOC(=O)c1cc2occc2n1Cc1c(F)cccc1Cl	-29.5	3.0	11.4	7.1	/	/
COc1ccc(NC(=O)C2CCC(C(C)(C)C)CC2)cc1S(=O)(=O)N1CCCCC1 (centres undefined)	-26.3	-0.9	0.9	20.7*	5.8	3.2
N/N=c1\sc2ccccc2n1-c1ccccc1	3.5	-0.9	-1.5	1.1	/	/
O=C(COc1ccccc1CNCc1ccccc1)Nc1ccccc1	-36.4	18.9	-31.1	20.9*	13.8	25.3*
Cn1nc(C(F)(F)F)c(-c2cccc(C(F)(F)F)c2)c1NC(=O)c1ccco1	-0.1	/	-11.4	/	/	/
CCOc1cc(Cl)c(NC(C)=O)cc1OCC	1.8	0.9	15.8	3.4	/	/
Cc1cccc(C2=N/C(=C\c3cccs3)C(=O)O2)c1	-4.6	0.5	-7.7	/	/	/
COc1ccc(CN(C(C)=O)c2cccc(C)c2C)cc1	-27.9	6.6	-7.4	4.9	/	/
CCOC(=O)c1c(CSC(=N)N)n(-c2ccc(Br)cc2)c2cc(Br)c(OC(C)=O)cc12	81.4*	-3.4	73.8*	25.6*	13.6	16.0
CCCCn1c(=N)n(CCOc2ccc(C)cc2)c2ccccc21	-25.3	19.2	0.8	20.0*	9.2	16.0
Cn1c(CSCc2ccccc2)n[nH]c1=S	-13.8	3.1	-1.5	10.5	/	/
Cc1cc(C)n(-c2nc(Nc3ccccc3C(F)(F)F)nc(-n3nc(C)cc3C)n2)n1	-19.3	4.2	-2.4	19.1*	9.5	6.8
Cn1nccc1C(=O)Nc1cccc(C(F)(F)F)c1	13.3	1.7	15.1	/	/	/
COc1ccc(S(=O)(=O)NCCc2nnc3ccc(SCc4cccnc4)nn23)cc1	-1.2	6.2	-6.9	/	/	/
COc1ccc(CNCc2ccco2)cc1OCc1ccccc1	-12.2	8.0	-0.4	8.8	/	/
CCCC[n+]1c(-c2ccc(Cl)cc2Cl)csc1Nc1ccccc1	-9.9	17.3	14.9	3.5	/	/
Cc1ccccc1NC(=S)N(Cc1cccs1)C1CCCCC1	14.2	0.6	3.5	/	/	/
COc1ccccc1CCNCc1ccc(OC)c(OCc2ccccc2)c1	-2.9	2.8	-36.5	19.7*	7.8	92.0*
c1ccc(-c2nc(CSc3nnc(-c4cccs4)o3)cs2)cc1	-0.2	-2.8	2.0	20.2*	15.5	20.1*
CCN(CC)CCNC(=O)c1cccc(NC(=O)C(=O)c2ccccc2NC(C)=O)c1	4.9	-0.9	5.3	/	/	/
O=C(O)C1C(c2ccccc2)C(C(=O)OCc2ccco2)C1c1ccccc1 (centres undefined)	-2.9	7.4	7.4	0.4	/	/
CCSc1nc2ccc(OC)cc2cc1C#N	-13.2	7.4	-3.3	21.5*	12.6	20.2*
